# In PubChem BioAssay:
# Activity calls are given as the source filed them.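 Rule for the calls, unless noted: active = viability at or below 30% in both replicate assays; inconclusive = viability at or below 30% in just one of the two assays; inactive = the rest.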
# Tests used:
# [1] = reducers of endogenous Her2 protein level, primary screen, SKBR3 breast tumor cells, AlphaScreen, ATP viability (AID 461;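 active = Her2 level under about 52% in both replicate screens, with viability over 70% of control, limit read from the data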;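 for Her2 level: lower value means less Her2 protein in the cells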;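 for viability: percent of carrier control wells set as 100% viability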); conditions: 18-24 h, measured here: SKBR3 viability, ATP luminescence, at 10 µM
# [2] = molecular target: Receptor tyrosine-protein kinase erbB-2 (Homo sapiens) (UniProt P04626); test: as above; conditions: 18-24 h, at 10 µM, stronger effect = lower value
# [3] = SK-BR-3 cell growth inhibitors, pilot screen, 24 h, human (AID 572;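 active = viability at or below 10% of carrier control in both of two separate runs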;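 note: compound exposure lasted between 18 and 24 h rather than exactly 24 h; 100% = carrier-treated control wells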); conditions: SK-BR-3 viability, CellTiter-Glo luminescence, at 10 µM, stronger effect = lower value
# [4] = HUVEC growth inhibition – cell-based, human, primary screen (AID 575); conditions: HUVEC proliferation, CellTiter-Glo luminescence, 72 h; at 10 µM; stronger effect = lower value;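 note: 100% = median of untreated cell wells with 0.1% DMSO on each plate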
# Procedure, shortened: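 System – primary HUVEC, no more than 12 passages · Medium – Low-serum (2% FBS) EBM, supplemented · Times – 72 h exposure, 37 °C, 5% CO2, 30 min RT equilibration · Measured by – luminescent ATP assay · Read-out – % viability relative to median vehicle-well signal on each plate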
# [5] = growth inhibitors of H69AR lung tumor, primary screen, human, duplicate replicates (AID 580;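 active = viability at or under a set limit in both replicates, limit being median viability minus 3 SD, cut at about 48% in these data, passing the limit was not always enough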;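 note: 100% = mean luminescence of untreated wells and 0% = no signal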); conditions: H69AR lung tumor cells viability, ATP luminescence, 72 h; at 10 µM; stronger effect = lower value
# [6] = reversal of MRP1-mediated doxorubicin resistance, pilot screen, H69AR cells, doxorubicin co-treatment (AID 601;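 active = viability loss from added drug above about 55%, and viability with drug at most 40%, in both replicates, limit read from the data, passing the limit was not always enough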); conditions: CellTiter-Glo, 72 h, at 10 µM; for differential viability (reversal): stronger effect = higher value
# [7] = 384-well plate pilot, post-Golgi transport modulator project, inhibition of yeast transport mutant growth (AID 636; in the data active = inhibition above about 31%); conditions: absorbance 615 nm, about 18 h, stronger effect = higher value
# [8] = growth suppression of yeast trafficking mutant, preliminary HTS, modulators of trafficking downstream of Golgi apparatus project, 1536-format plate, OD 615 nm (AID 637; in the data active = inhibition above about 30%); conditions: yeast transport mutant growth, absorbance 615 nm, 18 h; stronger effect = higher value
# [9] = H69AR cells + 2 uM doxorubicin, measured here: viability with 2 uM doxorubicin, stronger effect = lower value
# [10] = H69AR cells, compound alone cytotoxicity
# Receptor tyrosine-protein kinase erbB-2 (Homo sapiens), sequence (P04626 whole entry, looked up): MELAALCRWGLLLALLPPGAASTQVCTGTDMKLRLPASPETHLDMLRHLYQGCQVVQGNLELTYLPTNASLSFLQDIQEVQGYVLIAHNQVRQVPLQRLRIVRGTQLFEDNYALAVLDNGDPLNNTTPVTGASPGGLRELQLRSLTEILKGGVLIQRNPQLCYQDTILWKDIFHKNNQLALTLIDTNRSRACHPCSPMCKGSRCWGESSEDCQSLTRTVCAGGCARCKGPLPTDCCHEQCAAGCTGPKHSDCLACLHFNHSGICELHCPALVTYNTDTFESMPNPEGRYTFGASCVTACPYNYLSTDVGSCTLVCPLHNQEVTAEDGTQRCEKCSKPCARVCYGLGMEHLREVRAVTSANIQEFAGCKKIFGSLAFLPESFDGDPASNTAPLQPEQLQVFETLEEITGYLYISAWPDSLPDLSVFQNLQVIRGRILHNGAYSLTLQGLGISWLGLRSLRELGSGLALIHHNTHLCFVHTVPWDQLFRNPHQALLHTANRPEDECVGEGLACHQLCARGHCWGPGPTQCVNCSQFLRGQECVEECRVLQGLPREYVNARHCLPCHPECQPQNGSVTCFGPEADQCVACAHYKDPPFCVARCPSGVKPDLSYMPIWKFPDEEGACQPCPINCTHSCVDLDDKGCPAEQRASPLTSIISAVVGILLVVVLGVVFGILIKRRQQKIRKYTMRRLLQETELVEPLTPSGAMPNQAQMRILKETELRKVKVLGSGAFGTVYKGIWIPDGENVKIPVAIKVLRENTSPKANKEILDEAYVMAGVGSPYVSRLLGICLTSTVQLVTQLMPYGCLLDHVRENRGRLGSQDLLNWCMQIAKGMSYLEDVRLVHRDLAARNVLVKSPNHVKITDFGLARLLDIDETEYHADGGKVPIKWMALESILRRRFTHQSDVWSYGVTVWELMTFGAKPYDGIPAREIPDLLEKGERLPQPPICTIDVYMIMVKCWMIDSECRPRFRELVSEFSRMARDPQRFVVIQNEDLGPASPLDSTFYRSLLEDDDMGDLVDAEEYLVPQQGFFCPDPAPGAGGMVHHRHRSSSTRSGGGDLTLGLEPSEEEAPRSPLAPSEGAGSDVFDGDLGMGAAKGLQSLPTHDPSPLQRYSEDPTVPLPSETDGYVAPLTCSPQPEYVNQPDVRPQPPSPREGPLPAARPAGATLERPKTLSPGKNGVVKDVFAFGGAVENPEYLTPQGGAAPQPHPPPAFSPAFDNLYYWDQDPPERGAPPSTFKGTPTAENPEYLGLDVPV
Compound,viability [1] [%],Her2 level [2],viability [3],viability [4],viability [5],differential viability (reversal) ([6]; H69AR cells + 2 uM doxorubicin),"viability [6, 9] [%]","viability [6, 10] [%]",inhibition [7],inhibition [8]
CCN(CC)c1ccc(NC(=O)CN2CCN(CC(=O)Nc3ccccc3F)CC2)cc1,81.5,93.5% (inactive),81.5% (inactive),80.2% (inactive),99.6% (inactive),11% (inactive),88.6,99.6,-3.95% (inactive),-1.33% (inactive)
CCOC(=O)C1=C(C)NC(C)=C(C(=O)OCC)C1C(=O)OC1CCOC1=O (stereo not given),104,85% (inactive),104% (inactive),87.5% (inactive),93.8% (inactive),2.32% (inactive),91.4,93.8,-5.27% (inactive),0.95% (inactive)
CCCCN(CCCC)C(=O)CN(C)S(=O)(=O)c1ccc2c(c1)n(C)c(=O)c(=O)n2C,99.5,86% (inactive),99.5% (inactive),113% (inactive),96.1% (inactive),3.39% (inactive),92.7,96.1,-2.24% (inactive),2.38% (inactive)
CCOc1ccccc1NS(=O)(=O)c1c(C)noc1C,97.5,93.5% (inactive),97.5% (inactive),91.3% (inactive),109% (inactive),16.6% (inactive),92.1,109,-3.42% (inactive),-0.95% (inactive)
CCOc1ccc(NC(=O)CN(C)CC(=O)NC2CCCc3ccccc32)cc1OCC (stereo not given),83,88.5% (inactive),83% (inactive),100% (inactive),89.9% (inactive),-7.38% (inactive),97.3,89.9,-0.38% (inactive),0.33% (inactive)
Cc1ccc(-c2nc3ccccc3[nH]2)s1,74,95.5% (inactive),74% (inactive),59.8% (inactive),58.8% (inactive),4.25% (inactive),54.5,58.8,0.77% (inactive),-9% (inactive)
CC(=O)OCC(=O)c1ccc2ccn(C(C)=O)c2c1,106,89% (inactive),106% (inactive),94.9% (inactive),90.5% (inactive),-1.94% (inactive),92.5,90.5,-5.33% (inactive),3.11% (inactive)
O=C(Nc1ncc(Br)s1)C1CCCN1S(=O)(=O)c1cccc2cccnc12 (stereo not given),93,81.5% (inactive),93% (inactive),87.4% (inactive),29.8% (active),-10.8% (inactive),40.6,29.8,-0.38% (inactive),-1.5% (inactive)
C=CCn1c(SCC(=O)c2ccc(OC)cc2)nnc1C(C)NC(=O)c1cccs1 (stereo not given),102,88.5% (inactive),102% (inactive),90.9% (inactive),87% (inactive),-5.4% (inactive),92.4,87,-0.26% (inactive),7.67% (inactive)
O=C(COc1ccccc1)Nc1nc2ccccc2[nH]1,91.5,93% (inactive),91.5% (inactive),92.5% (inactive),91.5% (inactive),5.92% (inactive),85.6,91.5,-1.04% (inactive),-3.93% (inactive)
COc1ccc(-n2c(Cc3cccn3C)nnc2SCC(=O)Nc2cccc(OC)c2)cc1,106,97.5% (inactive),106% (inactive),80.9% (inactive),98% (inactive),0.895% (inactive),97.1,98,1.79% (inactive),0% (inactive)
O=C(c1cccs1)N1CCN=C1SCc1ccccc1,120,74.5% (inactive),120% (inactive),60.8% (inactive),90.4% (inactive),6.13% (inactive),84.2,90.4,3.51% (inactive),-0.66% (inactive)
CCOc1ccccc1C(=O)N1CCN(c2cccc(Cl)c2)CC1,118,80% (inactive),118% (inactive),23.3% (active),28.2% (active),-35.7% (inactive),63.8,28.2,-4.53% (inactive),1.15% (inactive)
Cc1cc(Cl)ccc1OCCCC(=O)N1CCOCC1,90,92.5% (inactive),90% (inactive),99.5% (inactive),87.7% (inactive),0.08% (inactive),87.6,87.7,-5.39% (inactive),11.2% (inactive)
CSCCC(NC(=O)c1ccco1)C(=O)O (stereo not given),97.5,110% (inactive),97.5% (inactive),112% (inactive),91.8% (inactive),0.86% (inactive),91,91.8,-0.93% (inactive),15% (inactive)
COc1ccc(N2CCC(CNS(=O)(=O)c3cccc(C(F)(F)F)c3)C2)cc1 (stereo not given),98,95% (inactive),98% (inactive),84.5% (inactive),86.7% (inactive),-2.23% (inactive),88.9,86.7,-2.63% (inactive),16.6% (inactive)

Compound,viability [1] [%],Her2 level [2],viability [3],viability [4],viability [5],differential viability (reversal) ([6]; H69AR cells + 2 uM doxorubicin),"viability [6, 9] [%]","viability [6, 10] [%]",inhibition [7],inhibition [8]
CCCSc1nc2c(cnn2-c2ccc(Cl)cc2)c(=O)[nH]1,106,89.5% (inactive),106% (inactive),98.1% (inactive),79% (inactive),-3.71% (inactive),82.7,79,-6.23% (inactive),0.95% (inactive)
CC1(C)CC(=O)C2=C(C1)OC(=O)C2(NC(=O)c1cccs1)C(F)(F)F (stereo not given),102,83% (inactive),102% (inactive),88.3% (inactive),98% (inactive),3.83% (inactive),94.2,98,-4.05% (inactive),12.2% (inactive)
CCN(CC)CCN1C(=O)C(=O)/C(=C(/O)c2c(C)[nH]c(C(=O)OC)c2C)C1c1ccco1 (stereo not given),88,105% (inactive),88% (inactive),107% (inactive),93.4% (inactive),-3.21% (inactive),96.6,93.4,-4.8% (inactive),-0.16% (inactive)
CCOC(=O)N1CCN(C(=O)C2c3cc(OC)c(OC)cc3C(=O)N3CCc4ccccc4C23)CC1 (stereo not given),116,97% (inactive),116% (inactive),102% (inactive),95.7% (inactive),-0.775% (inactive),96.4,95.7,-6.4% (inactive),0.49% (inactive)
COc1ccc(NC(=O)CS(=O)CC(=O)Nc2cc(Cl)ccc2OC)cc1 (stereo not given),91.5,106% (inactive),91.5% (inactive),80.8% (inactive),90.9% (inactive),-1.21% (inactive),92.1,90.9,-4.36% (inactive),-3.67% (inactive)
COc1cccc(OCC(O)CN2CCN(CCO)CC2)c1 (stereo not given),92.5,96% (inactive),92.5% (inactive),101% (inactive),93.2% (inactive),1.65% (inactive),91.6,93.2,1.18% (inactive),6.39% (inactive)
O=C(Nc1nc(-c2ccccc2)cs1)C1CCCCN1S(=O)(=O)c1ccccc1 (stereo not given),100,80% (inactive),100% (inactive),71.5% (inactive),73.8% (inactive),-18.2% (inactive),92,73.8,-0.13% (inactive),11.4% (inactive)
CCSC1(SCC)N=C(N)C2(C#N)C(c3ccccc3)NC(C)=C(C)C12C#N (stereo not given),95,85.5% (inactive),95% (inactive),81.4% (inactive),93.3% (inactive),19.2% (inactive),74.1,93.3,-5.07% (inactive),-2.79% (inactive)
CCCN1CCN(CCCNC(=O)Cn2nc(-c3ccc(Cl)cc3)ccc2=O)CC1,86,93.5% (inactive),86% (inactive),104% (inactive),101% (inactive),10.3% (inactive),90.6,101,-2.76% (inactive),2.42% (inactive)
c1ccc2ncc(-n3cnnn3)cc2c1,99.5,105% (inactive),99.5% (inactive),83.2% (inactive),94% (inactive),6.05% (inactive),87.9,94,-3.24% (inactive),5.74% (inactive)
COC(=O)c1ccc(CNC(=O)COc2ccccc2Br)o1,93,108% (inactive),93% (inactive),100% (inactive),103% (inactive),15% (inactive),87.6,103,-3.33% (inactive),-10% (inactive)
O=C(COC(=O)CSc1nnc(-c2ccc(Cl)cc2)o1)NCc1ccc2c(c1)OCO2,98,84% (inactive),98% (inactive),90.8% (inactive),104% (inactive),3.27% (inactive),100,104,-4.19% (inactive),0.79% (inactive)
CCOC(=O)c1ccc(N2C(=O)CC(N3CCN(C/C=C/c4ccccc4)CC3)C2=O)cc1 (stereo not given),84,91.5% (inactive),84% (inactive),91.4% (inactive),84.3% (inactive),-1.62% (inactive),85.9,84.3,-0.64% (inactive),-2.5% (inactive)
O=C(CSc1nnc(CNC(=O)c2c(F)cccc2Cl)o1)c1ccccc1,94.5,107% (inactive),94.5% (inactive),112% (inactive),92.1% (inactive),-1.57% (inactive),93.7,92.1,0.38% (inactive),-0.67% (inactive)
Fc1ccc(-n2c(Cc3ccccc3)nnc2SCc2nc(-c3cccs3)no2)cc1,99.5,92.5% (inactive),99.5% (inactive),73.1% (inactive),94.1% (inactive),17.9% (inactive),76.2,94.1,-3.73% (inactive),-0.98% (inactive)
